Screening data from PubChem BioAssay.
This is a sample that favours compounds with a hit; in the whole collection about 2.8% have one here.
NPY-Y1 antag – blocks the human neuropeptide Y Y1 receptor; 200,000 compounds, 1% hits; inhibition, % at 3.6 µM; P25929; AID 1040; HEK293-CNG Y1 cells, membrane potential fluorescence; NPY at EC95, then isoproterenol;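 active = inhibition above the campaign mean inhibition of all tested compounds plus 3 SD, cut at about 20% in these data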;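 note: 0% = DMSO wells given NPY plus isoproterenol and 100% = isoproterenol alone without NPY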
Target sequence (P25929 whole entry, looked up): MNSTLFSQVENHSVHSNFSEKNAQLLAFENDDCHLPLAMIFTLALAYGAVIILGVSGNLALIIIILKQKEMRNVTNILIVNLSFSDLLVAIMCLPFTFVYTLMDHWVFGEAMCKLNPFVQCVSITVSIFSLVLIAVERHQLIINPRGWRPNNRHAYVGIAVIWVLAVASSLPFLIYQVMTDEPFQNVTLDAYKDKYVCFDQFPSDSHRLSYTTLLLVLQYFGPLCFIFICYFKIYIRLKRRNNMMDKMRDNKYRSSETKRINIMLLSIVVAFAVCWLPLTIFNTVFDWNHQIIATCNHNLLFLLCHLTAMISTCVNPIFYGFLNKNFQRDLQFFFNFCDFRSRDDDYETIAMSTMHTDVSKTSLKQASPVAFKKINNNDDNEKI
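Material: HEK293 Y1/CNG channel cell line | Also added: NPY (25 nM), isoproterenol (1 µM), Ro 20-1724 (25 µM) | Compound: One concentration, 3.6 µM, in 0.4% DMSO | Schedule: 3 h dye uptake, 1 h room-temperature compound, 45 min post-isoproterenol | Signal: Membrane-potential fluorescent dye readout | Read-out: % inhibition of NPY effect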
Measles CPE – protection of cells from measles virus | protection (pct of control), % at 4 µM | 140,000 compounds, 1.5% hits | Measles virus-infected cells, CPE protection, absorbance; in the data active = protection mostly above about 24%, no sharp cut-off; inactive = mostly below about 26%
NPY-Y1 PAM-ag – potentiates or activates human NPY-Y1 receptor | activation, % at 3.6 µM | AID 1304 | NPY-Y1 expressing cells, potentiator/agonist activation | 220,000 compounds, 0.37% hits; in the data active = activation above about 33%, passing the limit was not always enough;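 note: cells stimulated with NPY at EC10 then isoproterenol at EC100; 0% = low agonist plus stimulus and 100% = saturating agonist plus stimulus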
Mdm2 ligase inh – Mdm2 E3 ligase (human) inhibition. Q00987. cell-based MDM2 ubiquitination luciferase reporter, 2 h; 0 = plate control, 100 = twice control, blank-subtracted. signal enhancement, % at 5 µM. 210,000 compounds, 0.11% hits;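 active = signal enhancement of 30% or more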;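 note: luminescence tracks abundance of the self-degrading MDM2-luciferase fusion protein; higher signal means inhibition of MDM2 E3 ligase activity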
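Timing – 2 h compound exposure at 37 °C · Assay system – mammalian cells stably expressing self-ubiquitinating, self-degrading MDM2 E3–luciferase fusion · Amount – 2000 cells seeded into each well · Measure – % luminescence enhancement versus blank-corrected plate control mean · Measured by – SteadyLite luminescence, 15 min reagent step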
NPY-Y2 antag – blocks the human neuropeptide Y Y2 receptor | 140,000 compounds, 0.99% hits | inhibition, % at 2.7 µM | P49146 | NPY-Y2 expressing cells, antagonist mode; in the data active = inhibition above about 17%;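 note: 0% = vehicle with agonist challenge and 100% = reference antagonist with challenge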
Target sequence (P49146 whole entry, looked up): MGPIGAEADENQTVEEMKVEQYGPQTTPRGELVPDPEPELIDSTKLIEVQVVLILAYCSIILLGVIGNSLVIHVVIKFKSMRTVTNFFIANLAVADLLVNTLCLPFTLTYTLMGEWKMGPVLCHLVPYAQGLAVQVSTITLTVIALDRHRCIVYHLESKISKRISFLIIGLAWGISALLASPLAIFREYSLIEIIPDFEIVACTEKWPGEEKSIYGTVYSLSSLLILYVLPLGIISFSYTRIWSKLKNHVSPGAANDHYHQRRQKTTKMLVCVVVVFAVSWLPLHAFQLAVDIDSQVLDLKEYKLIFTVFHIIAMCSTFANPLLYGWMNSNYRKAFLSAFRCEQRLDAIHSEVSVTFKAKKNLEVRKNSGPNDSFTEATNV
NPY-Y2 PAM-ag – potentiates or activates human NPY-Y2 receptor; P49146; cells expressing NPY-Y2, potentiator/agonist read-out; activation, % at 3.6 µM; 220,000 compounds, 0.45% hits; AID 1359; in the data active = activation above about 27%;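 note: cells stimulated with NPY near EC25 plus isoproterenol at EC100; 0% = vehicle plus submaximal agonist and 100% = vehicle plus saturating agonist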
NPY-Y2 confirm – confirmation of human NPY-Y2 receptor potentiators or agonists. shares compounds with NPY-Y2 PAM-ag. cell-based NPY-Y2 potentiator/agonist assay. activation, % at 3.6 µM. 450 compounds, 20% hits; in the data active = activation above about 33%
NPY-Y1 potentiator – counter-screen for NPY-Y2 potentiators or agonists: NPY-Y1 potentiators or agonists. Y1 HEK293-CNG cells, membrane potential fluorescence. shares compounds with NPY-Y2 PAM-ag. AID 1651. activation, % at 3.6 µM. 450 compounds, 20% hits; in the data active = activation above about 45%;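 note: cells stimulated with submaximal NPY then isoproterenol with phosphodiesterase inhibitor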
NPY-Y1 ag 2 – counter-screen for NPY-Y2 potentiators: agonists of human NPY-Y1; HEK293 Y1-CNGC, membrane potential fluorescence, agonism; activation, % at 3.6 µM; AID 1702; shares compounds with NPY-Y2 PAM-ag; 450 compounds, 37% hits;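 active = activation above the mean of DMSO-only control wells plus 3 SD, cut at about 18% in these data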;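 note: cells stimulated with 1 µM isoproterenol plus the PDE inhibitor Ro 20-1724; 0% = isoproterenol with DMSO and no NPY and 100% = 40 nM NPY; Y1 agonists lower the membrane potential dye signal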
CNGC inh – blocks CNG channel activity, counter-screen for NPY-Y2 potentiators; 450 compounds, 32% hits; inhibition, % at 3.6 µM; HEK293-CNG parental, isoproterenol cAMP, membrane potential fluorescence; shares compounds with NPY-Y2 PAM-ag; AID 1703;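 active = inhibition above the control-well mean plus 3 SD of those wells, cut at about 22% in these data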;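 note: 0% = DMSO with isoproterenol and 100% = DMSO without isoproterenol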
NPY-Y2 ag 2 – counter-screen for NPY-Y2 potentiators: agonists of human NPY-Y2; shares compounds with NPY-Y2 PAM-ag; HEK293 Y2/CNGC cells, membrane potential fluorescence, agonist mode; activation, % at 3.6 µM; 450 compounds, 56% hits; AID 1710;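 active = activation above the mean of solvent-only control wells plus 3 SD, cut at about 10% in these data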;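 note: cells stimulated by isoproterenol with no NPY added so direct agonism is tested; 0% = DMSO with isoproterenol alone and 100% = NPY at EC100 plus isoproterenol; agonism lowers probe fluorescence through less cAMP and CNG channel opening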
Active calls of the source: *.

CC(=O)N1CC(=O)N=C1SCC(=O)Nc1nc(C)c(-c2ccccc2)s1 was read as NPY-Y1 antag -6, NPY-Y1 PAM-ag 36, Mdm2 ligase inh -8, NPY-Y2 PAM-ag 37*, NPY-Y2 confirm 25, NPY-Y1 potentiator 35, NPY-Y1 ag 2 41*, CNGC inh 40* and NPY-Y2 ag 2 28*.
Screening Cc1cc(C(=O)NNC(=O)Nc2ccc(Cl)cc2)no1 returned NPY-Y1 PAM-ag -18, Mdm2 ligase inh -3, NPY-Y2 PAM-ag 97*, NPY-Y2 confirm -8, NPY-Y1 potentiator -5, NPY-Y1 ag 2 -13, CNGC inh -2 and NPY-Y2 ag 2 -5.
COc1ccc(CNC(=O)C(c2ccncc2)N(C(=O)Cc2cccs2)c2ccccc2)cc1 (stereo unspecified) was read as NPY-Y1 antag 0, Measles CPE 23, NPY-Y1 PAM-ag 6, Mdm2 ligase inh 7, NPY-Y2 antag 2 and NPY-Y2 PAM-ag 8.
Screening O=C(NNc1ccc(C(F)(F)F)cc1[N+](=O)[O-])c1ccc(NS(=O)(=O)c2ccc(F)cc2)cc1 returned NPY-Y1 antag -12, Measles CPE 13, NPY-Y1 PAM-ag 38, Mdm2 ligase inh -10, NPY-Y2 antag -6, NPY-Y2 PAM-ag 45*, NPY-Y2 confirm 58*, NPY-Y1 potentiator 72*, NPY-Y1 ag 2 62*, CNGC inh 62* and NPY-Y2 ag 2 62*.
For O=C(NCc1cn2ccsc2n1)c1cccc(C(F)(F)F)c1 the results were NPY-Y1 antag 2, Measles CPE 0, NPY-Y1 PAM-ag -10, Mdm2 ligase inh -8, NPY-Y2 antag -1 and NPY-Y2 PAM-ag 1.
Screening C=CCc1ccccc1OCC(O)CN1CCN(c2ccc(C)cc2)CC1 (stereo unspecified) returned NPY-Y1 antag -5, NPY-Y1 PAM-ag 45, Mdm2 ligase inh -27, NPY-Y2 antag 7, NPY-Y2 PAM-ag 44*, NPY-Y2 confirm 28, NPY-Y1 potentiator 31, NPY-Y1 ag 2 55*, CNGC inh 0 and NPY-Y2 ag 2 47*.
`c1ccc(Cn2nnc(-c3ccccc3)n2)cc1` gave NPY-Y1 antag -3, Measles CPE 7, NPY-Y1 PAM-ag -8, Mdm2 ligase inh 7, NPY-Y2 antag 0 and NPY-Y2 PAM-ag 2.
`COC(=O)c1ccccc1NC(=S)NC(=O)c1ccc2ccccc2c1` gave NPY-Y1 antag 8, Measles CPE 4, NPY-Y1 PAM-ag 6, Mdm2 ligase inh -7, NPY-Y2 antag 10 and NPY-Y2 PAM-ag 14.
Cn1c2c(c(=O)n(C)c1=O)C(C(F)(F)F)(C(F)(F)F)N=C(c1ccc(Cl)cc1)N2 was read as NPY-Y1 antag 8, Measles CPE 7, NPY-Y1 PAM-ag 33, Mdm2 ligase inh 0, NPY-Y2 antag 7, NPY-Y2 PAM-ag 49*, NPY-Y2 confirm 4, NPY-Y1 potentiator -23, NPY-Y1 ag 2 -24, CNGC inh -6 and NPY-Y2 ag 2 -5.
Screening Cc1ccccc1CC1(CO)CCCN(C(=O)c2ccc(F)cc2)C1 (stereo unspecified) returned NPY-Y1 antag -2, NPY-Y1 PAM-ag -3, Mdm2 ligase inh -10 and NPY-Y2 PAM-ag 2.
`Cc1ccc(N2C(=O)c3ccccc3C2C(=O)c2ccc(O)cc2O)cc1` (stereo unspecified) gave NPY-Y1 antag 1, Measles CPE 12, NPY-Y1 PAM-ag 16, Mdm2 ligase inh -12, NPY-Y2 antag 0 and NPY-Y2 PAM-ag 7.
CC1CCC(C(C)C)C(OC(=O)Cn2c(-c3ccc(Cl)cc3)[n+](C)c3ccccc32)C1 (stereo unspecified) was read as NPY-Y1 PAM-ag -61, Mdm2 ligase inh -25 and NPY-Y2 PAM-ag -60.
Screening O=C(NCc1ccco1)c1cc([N+](=O)[O-])ccc1N1CCCCC1 returned NPY-Y1 antag 17, Measles CPE 1, NPY-Y1 PAM-ag -7, Mdm2 ligase inh -4, NPY-Y2 antag 6 and NPY-Y2 PAM-ag -2.
`CCN=c1scc(-c2cccs2)n1/N=C/c1cc(OC)ccc1O` gave NPY-Y1 antag -1, Measles CPE 17, NPY-Y1 PAM-ag -14, Mdm2 ligase inh -21, NPY-Y2 antag 4 and NPY-Y2 PAM-ag -1.
`CCOC(=O)C1=C(C)NC(=NC)SC1c1ccccc1` (stereo unspecified) gave NPY-Y1 antag -6, NPY-Y1 PAM-ag 35, Mdm2 ligase inh -12 and NPY-Y2 PAM-ag -5.
Cc1nnc(SC(C)C(=O)Nc2c(C)n(C)n(-c3ccccc3)c2=O)n1N (stereo unspecified) was read as NPY-Y1 antag 1, NPY-Y1 PAM-ag -10, Mdm2 ligase inh 3 and NPY-Y2 PAM-ag 0.
`COC(=O)c1ccc(NC(=O)CSc2nnc(C(C)NC(=O)c3ccccc3Cl)n2C)cc1` (stereo unspecified) gave NPY-Y1 antag -1, Measles CPE 11, NPY-Y1 PAM-ag 33, Mdm2 ligase inh 0, NPY-Y2 antag -4, NPY-Y2 PAM-ag 37*, NPY-Y2 confirm 10, NPY-Y1 potentiator 16, NPY-Y1 ag 2 17, CNGC inh 10 and NPY-Y2 ag 2 28*.
For CC(C)(C)C(=O)Nc1nc2c(c(=O)[nH]1)CCCC2 the results were NPY-Y1 antag 1, NPY-Y1 PAM-ag 4, Mdm2 ligase inh -8 and NPY-Y2 PAM-ag -3.
For Cc1nc(-c2ccccc2)sc1C1(C)CC(c2cccc([N+](=O)[O-])c2)=NO1 (stereo unspecified) the results were Mdm2 ligase inh -8.
Screening O=C(N/N=C/c1ccc(Cl)c([N+](=O)[O-])c1)c1cc(-c2ccc3c4c(cccc24)CC3)n[nH]1 returned NPY-Y1 PAM-ag 36, NPY-Y2 PAM-ag 45*, NPY-Y2 confirm 15, NPY-Y1 potentiator 25, NPY-Y1 ag 2 18*, CNGC inh 12 and NPY-Y2 ag 2 23*.
For O=C(N/N=C/c1ccc(OC(F)F)cc1)c1cccc(S(=O)(=O)N2CCOCC2)c1 the results were NPY-Y1 antag 0, NPY-Y1 PAM-ag 10, Mdm2 ligase inh 6, NPY-Y2 PAM-ag 57*, NPY-Y2 confirm 1, NPY-Y1 potentiator -3, NPY-Y1 ag 2 3, CNGC inh 3 and NPY-Y2 ag 2 10*.
`Cn1c(CNc2ccc(Cl)cc2)nnc1SCc1ccccc1` gave NPY-Y1 antag -1, Measles CPE 2, NPY-Y1 PAM-ag 7, Mdm2 ligase inh 4, NPY-Y2 antag 7 and NPY-Y2 PAM-ag 8.
